# Measured values of several laboratories.
# Each line is one published result; the experiments were not run side by side. pIC50: −log10 of the molar value.
# Effect on: enzyme activity
# Mode: inhibitor
# KDR: Vascular endothelial growth factor receptor 2 (KDR, Homo sapiens, UniProt P35968)
# PIK3CA: Phosphatidylinositol 4,5-bisphosphate 3-kinase catalytic subunit alpha isoform (PIK3CA, Homo sapiens, UniProt P42336)
# PIK3CB: Phosphatidylinositol 4,5-bisphosphate 3-kinase catalytic subunit beta isoform (PIK3CB, Homo sapiens, UniProt P42338)
SMILES,target,test,pIC50
O=[N+]([O-])c1cc(I)c(O)c(C=NNc2ccccc2)c1,KDR,ATP luminescence,5.30
CN(C)C(=O)c1cc2cnc(Nc3ccc(-c4ccc5c(=O)cc(N6CCOCC6)oc5c4)cc3)nc2n1C1CCCC1,PIK3CA,radiometric,5.24
O=C1C(=Nc2ccccc2I)c2ccccc2N1Cc1ccc(Br)cc1,PIK3CA,ADP detection,6.53
O=C1/C(=C/c2ccc3ccccc3c2O)NC(=S)N1c1ccccc1,KDR,ELISA,6.63
CCc1ccc(N=C2C(=O)Nc3ccccc32)cc1,PIK3CB,ADP detection,6.57
Cc1nc2c(F)cc(-c3ccnc(Nc4ccc5c(=O)cc(N6CCOCC6)oc5c4)n3)cc2n1C(C)C,PIK3CA,radiometric,5.67
O=C(O)[C@H]1O[C@@H](Oc2cc3oc(-c4ccc(O)cc4)cc(=O)c3c(O)c2O)[C@H](O)[C@@H](O)[C@@H]1O,KDR,TR-FRET,5.08
CN(C)C(=O)c1cc2cnc(Nc3ccc(-c4ccc5c(=O)cc(N6CCNCC6)oc5c4)cc3)nc2n1C1CCCC1,PIK3CA,radiometric,< 5.00
O=[N+]([O-])c1cc(Br)c(O)c(C=NNc2ccc(C(F)(F)F)cc2)c1,KDR,ATP luminescence,5.05
O=C1C(=Nc2ccc(Cl)cc2)c2ccccc2N1Cc1ccc([N+](=O)[O-])cc1,PIK3CB,ADP detection,8.11
CC(C)C[C@H](NC(=O)[C@@H](NC(=O)N[C@@H](Cc1ccccc1)C(=O)O)[C@@H]1CCN=C(N)N1)C(=O)N[C@H](C=O)Cc1ccccc1,"Cathepsin G (CTSG, Homo sapiens, UniProt P08311)",,5.38
O=[N+]([O-])c1cc(Br)c(O)c(C=NNc2ccc(Cl)cc2)c1,KDR,ATP luminescence,5.11
CN(C)C(=O)c1cc2cnc(Nc3ccc(-c4cccc5c(=O)cc(N6CCNCC6)oc45)cc3)nc2n1C1CCCC1,PIK3CA,radiometric,< 5.00
O=C1C(=Nc2ccc(Cl)cc2)c2ccccc2N1Cc1cccc(Cl)c1,PIK3CA,ADP detection,6.49
CC1=C(/C=C/C(C)=C/C=C/C(C)=C/C=C/C=C(C)/C=C/C=C(C)/C=C/C2=C(C)CCCC2(C)C)C(C)(C)CCC1,KDR,TR-FRET,< 4.40
COc1ccc(-c2oc3cc(Nc4ncc5cc(C(=O)N(C)C)n(C6CCCC6)c5n4)ccc3c(=O)c2F)cc1,PIK3CA,radiometric,< 5.00
Cc1cccc(N=C2C(=O)N(Cc3ccccc3)c3ccccc32)c1,PIK3CA,ADP detection,8.06
O=C(Nc1nnc(-c2ccc3c(c2)OCCO3)o1)c1ccc(C(=O)c2ccccc2)cc1,PIK3CA,ADP detection,6.33
O=[N+]([O-])c1cc(I)c(O)c(C=NNc2ccc(C(F)(F)F)cc2)c1,KDR,ATP luminescence,5.35
Cc1ccc(CN2C(=O)C(=Nc3cccc(Cl)c3)c3ccccc32)cc1,PIK3CA,ADP detection,7.56
O=[N+]([O-])c1cc(I)c(O)c(C=NNc2ccc(Br)cc2)c1,KDR,ATP luminescence,5.19
CN(C)C(=O)c1cc2cnc(Nc3cc(C(=O)O)cc(-c4ccc5c(=O)cc(N6CCOCC6)oc5c4)c3)nc2n1C1CCCC1,PIK3CA,radiometric,6.95
O=C1C(=Nc2ccccc2Br)c2ccccc2N1Cc1ccccc1,PIK3CB,ADP detection,7.78
CN(C)C(=O)c1cc2cnc(Nc3ccc(-c4cccc5c(=O)cc(N6CCOCC6)oc45)cn3)nc2n1C1CCCC1,PIK3CA,radiometric,< 5.00
Cc1cccc(N=C2C(=O)N(Cc3cccc(Cl)c3)c3ccccc32)c1,PIK3CB,ADP detection,7.47
O=[N+]([O-])c1cc(I)c(O)c(C=NNc2ccc(Cl)cc2)c1,KDR,ATP luminescence,5.11
CN(C)C(=O)c1cc2cnc(Nc3cc(C(F)(F)F)c(-c4ccc5c(=O)cc(N6CCOCC6)oc5c4)cn3)nc2n1C1CCCC1,PIK3CA,radiometric,< 5.00
